Experimental data collected from several papers.
Each line is one published result; the experiments were not run side by side.
Cell line: HeLa
Read-out: cell growth or viability

COc1cc(C)c(-c2c(C)cc(OC)c3c(=O)cc(-c4ccccc4)oc23)c2oc(-c3ccccc3)cc(=O)c12 has an IC50 of 11.8 µM (MTT; 48 h).
The IC50 of CC1(C)S[C@@H]2[C@H](NC(=O)C(C(=O)O)c3ccccc3)C(=O)N2[C@H]1C(=O)O (some centres unmarked) is reported as 76.2 µg/mL (ATP luminescence; 48 h).
The IC50 of COc1cc(C)cc2oc(-c3ccc(N(C)C)cc3)cc(=O)c12 is reported as 24.2 µM (MTT; 48 h).
For CC1(C)SC2C(NC(=O)C(NC(=O)C3=C(O)C4CCCN4C3=O)c3ccccc3)C(=O)N2C1C(=O)O (centres unmarked), the IC50 was 52.1 µg/mL (ATP luminescence; 48 h).
The IC50 of C#CCOc1ccc(C(=O)c2ccc(-c3cccc(NC(=O)CCc4cccc5c4B(O)OC5)c3)cc2)cc1 is reported as 4.4 µM (ATP luminescence; 72 h).
COc1cc(OC)cc(C(=O)c2cc3c(-c4ccccc4)c(OC)ccc3o2)c1 has an IC50 of greater than 50 µM.
COc1ccc(C(=O)O[C@@H]2CN3Cc4c(cc5c(c4OC)OCO5)[C@@]24C=C[C@H](OC)C[C@@H]34)cc1 gave an IC50 of greater than 10 µM (WST-1; 48 h).
COc1cc(OC)c2c(=O)cc(-c3ccccc3Br)oc2c1-c1c(OC)cc(OC)c2c(=O)cc(-c3ccccc3Br)oc12 gave an IC50 of 10.4 µM (MTT; 48 h).
COC(=O)CN=c1scc(-c2ccccc2)n1-c1ccc(OC)cc1 has an IC50 of 6.75 µM (MTT; 72 h).
The IC50 of C(C#Cc1ccccc1)#Cc1ccccc1 is reported as 3.77 µg/mL (MTT; 24 h).
For NCCOc1cc(NC(=O)c2cc(OCc3ccc(F)cc3)cc(C(=O)Nc3cc(OCCN)c4ccccc4n3)n2)nc2ccccc12, the IC50 was 9.6 µM (ATP luminescence; 72 h).
COc1ccc(C(=O)c2cc3c(-c4ccccc4)c(O)ccc3o2)cc1 gave an IC50 of 0.51 µM.
CC(C)(C)OCC1NC(=O)C(C(=O)NC(C(=O)NC2C(=O)N3C2SC(C)(C)C3C(=O)O)c2ccccc2)=C1O (centres unmarked) has an IC50 of 106 µg/mL (ATP luminescence; 48 h).
The IC50 of NCCOc1cc(NC(=O)c2cc(OCc3c[nH]nn3)cc(C(=O)Nc3cc(OCCN)c4ccccc4n3)n2)nc2ccccc12 is reported as 7.7 µM (ATP luminescence; 72 h).
C[C@@H](O)C(=O)CCCCC[C@@H]1NC(=O)[C@H]2CCCN2C(=O)[C@H](Cc2ccccc2)NC(=O)C(C)(C)NC1=O has an IC50 of 0.17 µM (XTT).
The IC50 of COc1cc(OC)c2c(=O)cc(-c3ccc(N(C)C)cc3)oc2c1-c1c(OC)cc(OC)c2c(=O)cc(-c3ccc(N(C)C)cc3)oc12 is reported as 43.8 µM (MTT; 48 h).
The IC50 of COc1cc(C(=O)Nc2cc(OCCN3CCCC3)c3ccccc3n2)nc(C(=O)Nc2cc(OCCN3CCCC3)c3ccccc3n2)c1 is reported as 3.9 µM (ATP luminescence; 72 h).
For Cc1ccc2c(Cl)cc(Cl)c(O)c2n1, the IC50 was greater than 100 µM (MTT; 48 h).
With CCCC(O)C#CC#CC(O)CCC (centres unmarked) the IC50 was 19.3 µg/mL (MTT; 24 h).
With Oc1c(I)cc(I)c2cccnc12 the IC50 was greater than 100 µM (MTT; 48 h).
For COc1nc(OCc2cccc(-c3ccccc3)c2C)ccc1CNCCNC(C)=O, the IC50 was 3.6 µM (MTT).
O=C(Nc1cc(OCCN2CCCC2)c2ccccc2n1)c1cc(Cl)cc(C(=O)Nc2cc(OCCN3CCCC3)c3ccccc3n2)n1 has an IC50 of 4.7 µM (ATP luminescence; 72 h).
COc1ccc(-c2cc(=O)c3c(OC)cc(C)cc3o2)cc1 has an IC50 of 28.4 µM (MTT; 48 h).
